Measured values from ChEMBL document CHEMBL2062496, “Identification of a sirtuin 3 inhibitor that displays selectivity over sirtuin 1 and 2” (Eur J Med Chem, 2012).

Assays:
[1] = target: T1, NAD-dependent protein deacetylase sirtuin-2 (Homo sapiens) (UniProt Q8IXJ6); experiment: Inhibition of human SIRT2 assessed as enzyme activity using Fluor-de-Lys as substrate at 1 mM by fluorometry; set-up: scale not given: the % may be the effect or the level left
T1 sequence (whole entry): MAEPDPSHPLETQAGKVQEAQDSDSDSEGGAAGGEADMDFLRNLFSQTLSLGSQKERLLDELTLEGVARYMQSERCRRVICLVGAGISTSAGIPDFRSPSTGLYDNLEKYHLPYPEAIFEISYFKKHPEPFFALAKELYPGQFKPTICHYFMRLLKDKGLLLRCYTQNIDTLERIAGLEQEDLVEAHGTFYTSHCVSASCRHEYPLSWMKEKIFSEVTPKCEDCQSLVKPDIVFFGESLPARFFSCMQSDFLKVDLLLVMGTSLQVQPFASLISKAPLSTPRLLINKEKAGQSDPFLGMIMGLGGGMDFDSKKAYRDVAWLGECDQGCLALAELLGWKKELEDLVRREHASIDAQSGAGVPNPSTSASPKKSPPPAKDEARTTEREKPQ
Method in brief: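 Commercial Fluor-de-Lys kit, substrate human p53 379–382 peptide (Arg-His-Lys-Lys(Ac)). Human Sirt1 or Sirt2 was incubated with substrate, NAD+ and compound at 1 mM, also tested at 100 µM. Fluorescence scales with Lys382 deacetylation. Activity is expressed relative to control, mean ± S.E.M. of 3–4 replicates.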

NCI-H226 = experiment: Growth of human NCI-H226 cells assessed as cell growth at 10 uM after 48 hrs by MTT assay; conditions: NCI-H226, 48 h
UACC-62 = experiment: Growth inhibition of human UACC62 cells assessed as cell growth at 10 uM after 48 hrs by MTT assay; values are per cent of control; conditions: UACC-62, 48 h

c1cncc(-c2cnn[nH]2)c1
Activity [1]: 92% | growth, % of control at 10 µM (NCI-H226): 80.6% | growth, % of control at 10 µM (UACC-62): 90.7%
